Reference: ChEMBL document CHEMBL1148339, “Synthesis, structure-activity relationships, and drug resistance of beta-d-3'-fluoro-2',3'-unsaturated nucleosides as anti-HIV Agents” (J Med Chem, 2004)

Key:
CCRF-CEM = assay: Cytotoxicity against T-lymphoblastoid cell line (CEM); assay type: functional, cell-based; conditions: Homo sapiens
In short: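 CEM T-lymphoblastoid cells in log phase, seeded 2.5 × 10³ cells/well with 10-fold serial dilutions of compound, 4 days at 37 °C in humidified 5% CO₂/air.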

[1] = system: Human immunodeficiency virus 1; assay: Effective concentration against HIV-1 in human peripheral blood mononuclear cells (PBMC); assay type: functional, organism-based
In short: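 PBM cells infected in bulk for 1 h with HIV-1 LAI (100 TCID50/1 × 10⁷ cells, flask, or 200 TCID50/6 × 10⁵ cells/well), then cultured 5 days at 37 °C with 10-fold compound dilutions in IL-2 medium. Supernatant virus pelleted; RT activity measured with poly(rA)·oligo(dT) and [³H]TTP, 2 h 37 °C. EC50/EC90 by median effect method.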

[2] = Cytotoxicity against human peripheral blood mononuclear cells (PBMC); assay type: functional, cell-based
In short: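 Uninfected PHA-stimulated human PBM cells from seronegative donors (Ficoll–Hypaque), 5 × 10⁴ cells/well, 10-fold serial compound dilutions, 5 days at 37 °C in 5% CO₂/air. MTT assay read at 570 nm; IC50 by median effect method.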

Vero [3] = assay: Cytotoxicity against vero cell line; assay type: functional, cell-based; conditions: Chlorocebus sabaeus
In short: (§1)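 Log-phase Vero (African green monkey kidney) cells seeded 5 × 10³ cells/well with 10-fold serial compound dilutions, cultured 3 days at 37 °C, humidified 5% CO₂/air.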

[4] = t1/2 (half life) period was determined; assay type: ADME
[5] = system: Human immunodeficiency virus 1; assay: Effective concentration against M184V HIV-1 virus in human peripheral blood mononuclear cells
[6] = system: Human immunodeficiency virus 1; assay: Effective concentration against Wild Type HIV-1 virus in human peripheral blood mononuclear cells
Vero [7] = assay: Cytotoxicity against Vero cell line; assay type: functional, cell-based; conditions: Chlorocebus sabaeus; in short: as §1
[8] = system: adenosine deaminase (ADA); assay: Ability to get deaminated by adenosine deaminase (ADA); Expressed as t1/2; assay type: ADME, Bos taurus; conditions: cattle
In short: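 Calf intestinal mucosa adenosine deaminase, 0.15 units, in phosphate buffer pH 7.4 at 25 °C; substrate at 20 μM. Deamination followed by UV absorbance at 265 nm, with substrate concentration derived from absorbance change over time to give half-life.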

[9] = t1/2 (half life) period was determined; No decomposition observed up to 7 days; assay type: ADME; conditions: 168 h

Structure (SMILES) | IC50 (CCRF-CEM) [µM] | EC50 [1] [µM] | IC50 [2] [µM] | IC50 (Vero [3]) [µM] | also measured
Nc1ncnc2c1ncn2[C@@H]1C=C(F)[C@H](CO)O1 | > 100 | > 100 | > 100 | > 100 | 
Nc1ccn([C@H]2C=C(F)[C@@H](CO)O2)c(=O)n1 | > 100 | 2.3 | > 100 | > 100 | half-life [4]: 48 h; EC50 [5]: 19.7 µM; EC50 [6]: 2.3 µM
Nc1ccn([C@H]2C=C[C@@H](CO)O2)c(=O)n1 |  | 0.005 | 65 |  | half-life [4]: 1 h
OC[C@H]1O[C@@H](n2cnc3c(O)ncnc32)C=C1F | 77.7 | 12.8 | > 100 | > 100 | 
Nc1nc(O)c2ncn([C@H]3C=C(F)[C@@H](CO)O3)c2n1 | > 100 | 44.9 | > 100 | 75.5 | 
Cc1cn([C@H]2C=C(F)[C@@H](CO)O2)c(=O)[nH]c1=O | > 100 | > 100 | > 100 |  | IC50 (Vero [7]): > 100 µM
Nc1ncnc2c1ncn2[C@H]1C=C[C@@H](CO)O1 |  |  |  |  | half-life [8]: 4460 min
O=c1ccn(C2C=C(F)C(CO)O2)c(=O)[nH]1 (stereo not given) | > 100 | > 100 | > 100 | 82.6 | 
Nc1ncnc2c1ncn2[C@@H]1O[C@H](CO)C=C1F |  |  |  |  | half-life [8]: 42 min
Nc1ncnc2c1ncn2[C@H]1C=C(F)[C@@H](CO)O1 | > 100 | 6.55 | > 100 | > 100 | half-life [8]: 56 min
Nc1ccn([C@@H]2O[C@H](CO)C=C2F)c(=O)n1 |  |  |  |  | T1/2 [9]: Infinity
Nc1nc(=O)n([C@H]2C=C(F)[C@@H](CO)O2)cc1F | > 100 | 9.29 | > 100 | > 100 | 
Nc1nc(=O)n([C@@H]2C=C(F)[C@H](CO)O2)cc1F | > 100 | 0.018 | > 100 | > 100 | 
Nc1ccn([C@@H]2C=C(F)[C@H](CO)O2)c(=O)n1 | > 100 | 0.089 | 86.9 | > 100 | EC50 [5]: 2.4 µM; EC50 [6]: 0.089 µM
Nc1ncnc2c1ncn2[C@@H]1O[C@H](CO)[C@@H](O)[C@H]1O [ADENOSINE] |  |  |  |  | half-life [8]: 0.5 min
Cc1cn([C@H]2C[C@H](N=[N+]=[N-])[C@@H](CO)O2)c(=O)[nH]c1=O [ZIDOVUDINE] |  |  |  |  | EC50 [5]: 0.0027 µM; EC50 [6]: 0.0041 µM
